We go through seven compounds from ChEMBL document CHEMBL3244187, “Structure--activity relationships in cephalosporins prepared from penicillins. 2. Analogues of cephalexin substituted in the 3-methyl group” (J Med Chem, 1977).

In general, MIC refers to the smallest concentration in the dilution series that meets the test's criterion for growth inhibition.

Data set [1] deals with Staphylococcus aureus. The data set is described as follows: Antibacterial activity against beta-lactamase producing benzylpenicillin-resistant Staphylococcus aureus Russell after 18 hrs by serial dilution method. The class given is functional. The essentials:
(§1)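 MICs by serial dilution on nutrient agar. Inoculum 0.001 mL of undiluted overnight broth culture. Plates incubated 18 h at 37 °C before reading. The S. aureus Russell strain produces β-lactamase and resists benzylpenicillin.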

Data set [2] deals with Shigella sonnei. The data set is described as follows: Antibacterial activity against Shigella sonnei after 18 hrs by serial dilution method. The class given is functional. The procedure, abridged:
(§2)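 MICs by serial dilution on nutrient agar. Inoculum 0.001 mL of undiluted overnight broth culture. Plates incubated at 37 °C for 18 h before reading.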

The subject of data set [3] is Escherichia coli. The data set can be described thus: Antibacterial activity against Escherichia coli after 18 hrs by serial dilution method. The class given is functional. The essentials: as §2
In data set [4] the test system is Proteus mirabilis. The data set is described as follows: Antibacterial activity against Proteus mirabilis after 18 hrs by serial dilution method. The class given is functional. The essentials:
as §2

Data set [5] deals with Salmonella typhi. The data set can be described thus: Antibacterial activity against Salmonella typhi after 18 hrs by serial dilution method. The class given is functional, Salmonella enterica subsp. enterica serovar Typhi. To be noted: Salmonella enterica. The procedure, abridged:
as §1

In data set [6] the test system is Klebsiella aerogenes. The data set is described as follows: Antibacterial activity against Klebsiella aerogenes after 18 hrs by serial dilution method. The class given is functional. The essentials: as §2
Data set [7] deals with Staphylococcus aureus. The data set can be described thus: Antibacterial activity against Staphylococcus aureus Oxford after 18 hrs by serial dilution method. The class given is functional. The essentials:
as §2

Data set [8] relates to Enterobacter cloacae. The data set is described as follows: Antibacterial activity against cephalosporin-resistant Enterobacter cloacae after 18 hrs by serial dilution method. The class given is functional, organism-based. The procedure, abridged:
as §1

The nature of data set [9]: Drug level in mouse blood at 50 mg/kg, po after 2 hrs by microbiological assay. The class given is ADME, organism-based. Details: dose 50 mg/kg, route oral. To be noted: read-out: Drug uptake. The procedure, abridged: (§3)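 Mice given a single 50 mg/kg dose by the route in the line. Groups of five killed at each time point and blood taken from the cut axilla, heparinized and stored at 4 °C. Blood assayed the same day by large-plate microbiological assay with Sarcina lutea NCTC 8340, overnight at 30 °C. Standards made in mouse blood, with pH 7.2 phosphate-buffered saline as diluent.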

The nature of data set [10]: Drug level in mouse blood at 50 mg/kg, po after 10 mins by microbiological assay. The class given is ADME, organism-based. Also on record: dose 50 mg/kg, route oral. To be noted: read-out: Drug uptake. The procedure, abridged:
as §3

Data set [11] deals with Morganella morganii. The data set can be described thus: Antibacterial activity against cephalosporin-resistant Proteus morganii after 18 hrs by serial dilution method. The class given is functional, organism-based. The essentials:
as §1

Data set [12] in a line: Drug level in mouse blood at 50 mg/kg, po after 4 hrs by microbiological assay. The class given is ADME, organism-based. Also on record: dose 50 mg/kg, route oral. To be noted: read-out: Drug uptake. The essentials: as §3
The nature of data set [13]: Drug level in mouse blood at 50 mg/kg, po after 1 hr by microbiological assay. The class given is ADME, organism-based. Also on record: dose 50 mg/kg, route oral. Particulars: read-out: Drug uptake. The procedure, abridged:
as §3

A short description of data set [14]: Drug level in mouse blood at 50 mg/kg, po after 30 mins by microbiological assay. Particulars: read-out: Drug uptake. Also on record: dose 50 mg/kg, route oral. The class given is ADME, organism-based. The essentials: as §3
In data set [15] the test system is Pseudomonas aeruginosa. The data set is described as follows: Antibacterial activity against cephalosporin-resistant Pseudomonas aeruginosa after 18 hrs by serial dilution method. The class given is functional, organism-based. The essentials: as §1
Data set [16] is described as follows: Drug level in mouse blood at 50 mg/kg, po after 20 mins by microbiological assay. Also on record: dose 50 mg/kg, route oral. Particulars: read-out: Drug uptake. The class given is ADME, organism-based. The procedure, abridged: as §3

≈ marks a conversion by molar mass, not a printed value. Calls of active or inactive are those of the source.

As to `Cn1cccc1CC1=C(C(=O)O)N2C(=O)[C@@H](NC(=O)[C@H](N)c3ccccc3)[C@H]2SC1`, the MIC came to 50 µg/mL (≈ 117 µM) in data set [1]; 500 µg/mL (≈ 1170 µM) in data set [2]; 500 µg/mL (≈ 1170 µM) in [3]; 500 µg/mL (≈ 1170 µM) in data set [4]; 50 µg/mL (≈ 117 µM) in [5]; 500 µg/mL (≈ 1170 µM) in [6]. In addition, the MIC in data set [7] is 1.25 µg/mL (≈ 2.93 µM).
For `Cc1ccncc1CC1=C(C(=O)O)N2C(=O)[C@@H](NC(=O)[C@H](N)c3ccccc3)[C@H]2SC1`, the MIC in data set [1] is 12.5 µg/mL (≈ 28.5 µM); in [2], 12.5 µg/mL (≈ 28.5 µM); in [3], 12.5 µg/mL (≈ 28.5 µM); in data set [4], 25 µg/mL (≈ 57 µM); in data set [5] it was 5 µg/mL (≈ 11.4 µM); in data set [6], 12.5 µg/mL (≈ 28.5 µM). In data set [7], the MIC was 0.12 µg/mL (≈ 0.274 µM).
As for `N[C@@H](C(=O)N[C@@H]1C(=O)N2C(C(=O)O)=C(Cc3cccnc3)CS[C@H]12)c1ccccc1`, the MIC in data set [1] came out at 2.5 µg/mL (≈ 5.89 µM); in data set [2], 2.5 µg/mL (≈ 5.89 µM); in data set [3], 2.5 µg/mL (≈ 5.89 µM); in data set [4] it was 5 µg/mL (≈ 11.8 µM); in [5], 1.25 µg/mL (≈ 2.94 µM); in data set [6] it was 2.5 µg/mL (≈ 5.89 µM). In addition, the minimal inhibitory concentration (MIC) in data set [7] worked out at 0.25 µg/mL (≈ 0.589 µM). The outcome in data set [8], in [11] and in [15] was inactive. The concentration at 2 h in data set [9] amounted to 650 ng/mL. Moreover, in data set [10], the concentration at 10 min was 2850 ng/mL. Further, the concentration at 4 h in data set [12] was determined as 100 ng/mL. In data set [13], the concentration at 1 h was found to be 620 ng/mL. Besides, in data set [14], the concentration at 0.5 h was determined as 1250 ng/mL. Moreover, the concentration at 20 min in data set [16] was determined as 1440 ng/mL.
As for `N[C@@H](C(=O)N[C@@H]1C(=O)N2C(C(=O)O)=C(Cc3ccccc3C(F)(F)F)CS[C@H]12)c1ccccc1`, the MIC was 5 µg/mL (≈ 10.2 µM) in data set [1]; greater than 100 µg/mL in data set [2]; greater than 100 µg/mL in data set [3]; greater than 100 µg/mL in data set [4]; greater than 100 µg/mL in [5]; greater than 100 µg/mL in data set [6]. Besides, in data set [7], it took 0.5 µg/mL (≈ 1.02 µM) to inhibit growth (MIC).
Turning to `N[C@@H](C(=O)N[C@@H]1C(=O)N2C(C(=O)O)=C(Cc3ccccc3)CS[C@H]12)c1ccccc1`, the MIC in data set [1] is 2.5 µg/mL (≈ 5.9 µM); in data set [2] it was 25 µg/mL (≈ 59 µM); in data set [3], 25 µg/mL (≈ 59 µM); in data set [4], 50 µg/mL (≈ 118 µM); in data set [5], 25 µg/mL (≈ 59 µM); in data set [6], 25 µg/mL (≈ 59 µM). In data set [7], the lowest concentration to inhibit growth (MIC) was 0.1 µg/mL (≈ 0.236 µM). In addition, in [9], the concentration at 2 h was 340 ng/mL. Also, the concentration at 10 min in [10] was 110 ng/mL. Also, in [12], the concentration at 4 h amounted to 150 ng/mL. For the same compound, the concentration at 1 h in data set [13] was determined as 190 ng/mL. In addition, in data set [14], the concentration at 0.5 h is 210 ng/mL. For the same compound, the concentration at 20 min in data set [16] came to 180 ng/mL.
Take `CN(C)S(=O)(=O)c1ccc(CC2=C(C(=O)O)N3C(=O)[C@@H](NC(=O)[C@H](N)c4ccccc4)[C@H]3SC2)cc1`: the MIC in data set [1] worked out at 500 µg/mL (≈ 942 µM); in data set [2], 25 µg/mL (≈ 47.1 µM); in data set [3] it was 25 µg/mL (≈ 47.1 µM); in data set [4], 125 µg/mL (≈ 236 µM); in [5] it was 25 µg/mL (≈ 47.1 µM); in [6] it was 50 µg/mL (≈ 94.2 µM). Besides, the lowest concentration to inhibit growth in data set [7] (MIC) was 0.5 µg/mL (≈ 0.942 µM).
With `CC(=O)OCCC1=C(C(=O)O)N2C(=O)[C@@H](NC(=O)[C@H](N)c3ccccc3)[C@H]2SC1`, the MIC in [1] is 10 µg/mL (≈ 23.8 µM); in data set [2], 50 µg/mL (≈ 119 µM); in [3], greater than 50 µg/mL; in [4], greater than 50 µg/mL; in data set [5], 25 µg/mL (≈ 59.6 µM); in [6], 25 µg/mL (≈ 59.6 µM). Moreover, it took 0.5 µg/mL (≈ 1.19 µM) to inhibit growth in data set [7] (MIC).
